Assay outcomes: PubChem BioAssay, Johns Hopkins Ion Channel Center
Most compounds without a hit are left out; they make up all but 2.3% or so of the library.
TRPC4 agonist: TRPC4 (mouse) channel activation; AID 2237; Q9QUQ5; HEK293 TRPC4beta/mu-opioid, Fluo4 calcium fluorescence; hits give high values; 0.49% of 310,000 active; B-score at 10 µM;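 active = B-score above 5 SD of library B-scores, and initial fluorescence ratio not above library mean plus 5 SD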;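 note: positive B-score marks a calcium rise read as TRPC4 activation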
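Technique: kinetic Fluo4 calcium fluorescence; Test system: TRPC4beta and mu-opioid receptor HEK293 stable cells; Measure: B-scored integrated calcium fluorescence ratio; Benchmarks: low control buffer alone, high control maximal DAMGO; Schedule: 45 min room-temperature Fluo4 loading, 110 s read.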
TRPC6 activator: activators of mouse TRPC6 channel. HEK293-TRPC6 membrane potential dye fluorescence; hits give high values. 0.13% of 310,000 active. AID 2550. B-score at 10 µM;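 active = B-score of the integrated fluorescence ratio above library mean plus 3 SD, and starting fluorescence ratio within library mean plus 5 SD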;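 note: higher score means more depolarization so channel activation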
TRPC4 potent: TRPC4 (mouse) allosteric potentiation | AID 2227 | 0.42% of 310,000 active | Q9QUQ5 | HEK293 TRPC4beta/mu-opioid, DAMGO EC20, Fluo-4 Ca2+ flux; hits give high values | B-score at 10 µM;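 active = B-score of calcium response area above 5 SD of library B-scores, with initial fluorescence ratio within 5 SD of library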;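 note: B-score of integrated fluorescence ratio over time as area under calcium response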
TRPC6 inhibitor: mouse TRPC6 channel inhibition; Q61143; HEK293-TRPC6, membrane potential dye, ACh-evoked depolarization; hits give low values; B-score at 10 µM; 1.1% of 310,000 active; AID 2553;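 active = B-score under library mean minus 3 SD, initial fluorescence not abnormally high, positive integrated signal ratio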;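 note: B-score derived from integrated fluorescence ratio over the kinetic read; more negative B-score means stronger inhibition of depolarization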
TRPC4 block: inhibitors of mouse TRPC4 channel. Q9QUQ5. HEK293 TRPC4beta/mu-opioid, DAMGO-evoked Fluo4 calcium flux; hits give low values. B-score at 10 µM. 0.39% of 300,000 active. AID 2247;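 active = B-score over 3 SD under the library average, no early fluorescence shift, positive overall ratio signal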
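Test system – stable TRPC4beta/mu-opioid receptor HEK293 cells · Probe or stimulus – DAMGO, a submaximal dose followed by a maximal one · Dosing – one concentration per compound · Signal – Fluo4 calcium fluorescence by kinetic imaging, 5 s 1 Hz baseline · Evaluation – per-well B score of integrated baseline-normalized Fluo4 ratio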
TRPC4 sel inh 2: mouse TRPC4 off-target activity of TRPC6 inhibitors, second screen; shares compounds with TRPC6 inhibitor; HEK293 TRPC4/MOR, membrane potential dye fluorescence; channel activated by saturating DAMGO dose; 42% of 920 active; AID 2776; inhibition, % at 10 µM;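 active = compounds whose fluorescence signal differed from control wells by over 3 SD, either direction, in both duplicate plates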
TRPC4 spec: tests whether TRPC6 inhibitors also affect mouse TRPC4; shares compounds with TRPC6 inhibitor; HEK293 TRPC4/mu-opioid, membrane potential fluorescence; activity change, negative = inhibition, % at 10 µM; 61% of 920 active;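 active = rise or fall in signal beyond 3 SD of buffer-only wells in both replicate plates, either sign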;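 note: integrated kinetic ratio of fluorescence range over baseline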
HEK293 MPD ctr 2-1: second counter-screen for TRPC6 inhibitors: parental HEK293 cells | shares compounds with TRPC6 inhibitor | parental HEK293 membrane potential dye fluorescence; maximal acetylcholine challenge after compound addition | signal change vs control, % at 10 µM | 31% of 920 active | AID 2779;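 active = membrane potential signal moving either way by over 3 SD of the maximum-effect control, in both duplicate plates, meaning non-specific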
HEK293 MPD ctr-1: parental HEK293 nonspecific activity of TRPC6 inhibitors; membrane potential signal change, % at 10 µM; shares compounds with TRPC6 inhibitor; parental HEK293 membrane potential dye fluorescence; 60% of 920 active;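 active = membrane potential signal shifting up or down by more than 3 SD of buffer-only wells, on both duplicate plates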
HEK293 MPD ctr-2: parental HEK293 nonspecific activity of TRPC6 modulators. shares compounds with TRPC6 inhibitor. membrane potential dye fluorescence. membrane potential signal change, % at 10 µM. 51% of 2,400 active;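 active = membrane potential signal moves up or down beyond 5 SD from buffer-only wells, on both duplicate plates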
HEK293 MPD ctr 2-2: second counter-screen for TRPC6 modulators: effect in parental HEK293 cells. inhibition, % at 10 µM. shares compounds with TRPC6 inhibitor. 14% of 2,400 active. membrane potential dye fluorescence; after compound, maximal acetylcholine stimulation;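 active = membrane potential signal drops by more than 5 SD from the mean control signal, in both duplicate plates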;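 note: plate controls were acetylcholine ECmax control wells for no effect and buffer only wells for full effect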
TRPC4/MOR mod: selectivity of TRPC6 modulators against mouse TRPC4; shares compounds with TRPC6 inhibitor; 69% of 2,400 active; HEK293 TRPC4/mu-opioid, membrane potential fluorescence; percent change from control (negative = decrease, positive = increase), % at 10 µM;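 active = membrane potential signal moved up or down beyond 5 SD of buffer control wells, in both duplicate plates, actives on both sides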;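 note: plate controls were assay buffer wells for no effect and DAMGO maximal-effect wells for full effect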
TRPC4/MOR inh 2: mouse TRPC4 off-target activity of TRPC6 modulators, second screen. shares compounds with TRPC6 inhibitor. HEK293 TRPC4/mu-opioid, membrane potential dye fluorescence; stimulated with maximal-effect DAMGO. inhibition, % at 10 µM. 55% of 2,400 active. AID 488928;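 active = drop in membrane potential signal beyond 5 SD of the control wells in both duplicate plates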;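 note: TRPC4 counter screen for TRPC6 hits run under conditions tuned for TRPC6 not TRPC4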
TRPC6 inh conf: confirmation of mouse TRPC6 inhibitors; inhibition, % at 10 µM; 43% of 3,300 active; HEK293-TRPC6, membrane potential dye, ACh-evoked depolarization; AID 488960; shares compounds with TRPC6 inhibitor;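 active = fluorescence ratio falls more than 5 SD below the full-stimulation control mean, in both duplicate runs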;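 note: integrated fluorescence ratio of peak minus minimum over baseline after agonist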
TRPC6 act conf: confirmation of mouse TRPC6 activators | 11% of 2,800 active | activation, % at 10 µM | HEK293-TRPC6 membrane potential dye fluorescence, FDSS | shares compounds with TRPC6 inhibitor;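 active = ratio signal rise beyond 5 SD above unstimulated control wells' mean, seen in both duplicate runs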;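 note: plate controls were buffer EC0 wells for no effect and acetylcholine ECmax response for full effect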
Active calls of the source: *; i = inactive; · = no result given.

SMILES	TRPC4 agonist	TRPC6 activator	TRPC4 potent	TRPC6 inhibitor	TRPC4 block	HEK293 MPD ctr-2	HEK293 MPD ctr 2-2	TRPC4/MOR mod	TRPC4/MOR inh 2	TRPC6 inh conf	TRPC6 act conf	others
COc1cc(-c2cc[n+](C)cc2)ccc1O	i	i	i	-5.95*	i	-329.0%*	i	-53.0%*	i	i	i
Cc1nc2ccccc2n1CC(O)COc1ccc(Br)cc1 (stereo not drawn)	i	i	i	i	i	·	·	·	·	·	·
Nc1ccc(C23CC4CC(CC(CO)(C4)C2)C3)cc1	i	i	i	i	i	·	·	·	·	·	·
O=C(CSc1nnnn1-c1ccc(Cl)c(C(=O)O)c1)NC(c1ccccc1)c1ccccc1	i	i	i	i	i	·	·	·	·	·	·
COc1ccc2c(c1)c(C)cc[n+]2Cc1ccccc1	i	i	i	-5.24*	i	-260.5%*	i	-47.5%*	51.5%*	48.5%*	i
Cc1ccc2sc(N3CCN(CCNC(=O)c4ccco4)CC3)nc2c1C	i	i	i	i	i	·	·	·	·	·	·
CCOc1ccc(S(=O)(=O)N2CCN(S(=O)(=O)c3ccc(C)c(C)c3)CC2)cc1	i	i	i	i	i	·	·	·	·	·	·
COC(=O)c1cc(CSC(=N)N)ccc1OCCC(C)C	i	i	i	i	i	·	·	·	·	·	·
CCN1CCN(C(=O)Cn2nc(-c3ccc(Cl)cc3)ccc2=O)CC1	i	i	i	i	i	·	·	·	·	·	·
CCOC(=O)c1cnc2c(OC)cccc2c1NCc1cccnc1	i	i	i	-7.51*	i	·	·	·	·	82.6%*	i	TRPC4 sel inh 2=i;TRPC4 spec=i;HEK293 MPD ctr 2-1=-15.0%*;HEK293 MPD ctr-1=i
O=C(COc1ccc2ccccc2c1CN1CCOCC1)N1CCc2ccccc21	i	i	i	-7.21*	i	·	·	·	·	88.0%*	i	TRPC4 sel inh 2=25.5%*;TRPC4 spec=i;HEK293 MPD ctr 2-1=i;HEK293 MPD ctr-1=1.3%*
Cc1cccc(N/C(N)=N/c2nc(C)cc(C)n2)c1	i	i	i	i	i	·	·	·	·	·	·
N#Cc1ccc(C2=NC(C(F)(F)F)(C(F)(F)F)c3c(n(Cc4ccco4)c(=O)[nH]c3=O)N2)cc1	i	i	i	-8.33*	i	·	·	·	·	i	i	TRPC4 sel inh 2=i;TRPC4 spec=-11.7%*;HEK293 MPD ctr 2-1=i;HEK293 MPD ctr-1=-128.0%*
Cc1cc(C)n(-c2nc(SCCN(C)C)c3c4c(sc3n2)COC(C)(C)C4)n1	i	i	i	-9.77*	i	·	·	·	·	56.8%*	i	TRPC4 sel inh 2=48.5%*;TRPC4 spec=-15.4%*;HEK293 MPD ctr 2-1=i;HEK293 MPD ctr-1=-303.5%*
O=c1[nH]c(-c2ccccc2)c(-c2ccccc2)nc1[N+](=O)[O-]	i	11.7*	i	i	i	i	i	16.5%*	i	i	47.5%*
CCN1CCN(Cc2cc(=O)oc3cc4c(cc23)CCC4)CC1	i	i	i	-5.07*	i	-70.0%*	i	-8.0%*	40.0%*	i	i
O=C(N/N=C/c1ccccc1OCC(=O)N1CCCC1)C(=O)Nc1ccccc1F	i	i	i	i	i	·	·	·	·	·	·
COc1ccc(-n2cnnc2SCC(=O)Nc2cc(S(=O)(=O)N3CCCCC3)ccc2C)cc1	i	i	i	-6.09*	i	i	i	i	i	i	i
CCCOc1ccccc1NS(=O)(=O)c1ccc2[nH]c(=O)[nH]c2c1	i	i	i	i	i	·	·	·	·	·	·
CC(=O)Nc1cccn(Cc2c(Cl)cccc2Cl)c1=O	i	i	i	i	i	·	·	·	·	·	·
CCN(CC)CCNc1ccnc2cc(Cl)ccc12	i	i	i	-11.8*	i	-333.0%*	70.5%*	-50.0%*	71.0%*	73.0%*	i
CCn1nc(C(=O)Nc2cc(Cl)ccc2-n2cncn2)c2ccccc2c1=O	i	i	i	i	i	·	·	·	·	·	·
CCCCNC(=O)N1CCc2[nH]c3ccccc3c2C1	i	i	i	-6.13*	i	i	i	i	i	72.0%*	·
O=C(C1CCN(S(=O)(=O)c2cc(Cl)ccc2Cl)CC1)N1CCOCC1	i	i	i	i	i	·	·	·	·	·	·
CCN(CC)CCNc1c2c(c(C#N)c3nc4ccccc4n13)CCCC2	i	i	i	-5.06*	i	i	i	-18.0%*	36.5%*	42.5%*	i
O=C(c1ccccc1)N(c1ccccc1)C1C=CS(=O)(=O)C1 (stereo not drawn)	i	i	i	-6.27*	i	i	i	i	i	i	i
CCOC(=O)N1CCN(C(=O)CSc2nc3ccccc3c(=O)n2-c2ccccc2)CC1	i	17*	i	i	i	117.5%*	i	29.5%*	i	·	172.5%*
